This note sets out measurements from ChEMBL document CHEMBL1146451, “Spirostanol and furostanol glycosides from the fresh tubers of Polianthes tuberosa” (J Nat Prod, 2004).

Each structure is given as a SMILES string. Values after ≈ are worked out from the molar mass of the structure shown.

For orientation: IC50 means the concentration that gives 50% inhibition.

This assay concerns HeLa. Kind of assay: Cytotoxicity against human HeLa cells after 72 hrs by MTT assay. In kind it is functional, cell-based. In outline: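 HeLa cells seeded at 2 × 10^4 cells/mL in RPMI 1640, preincubated 12 h at 37 °C in 5% CO2/air. Samples added in DMSO to final 25, 20, 15, 10, 5, 2.5, 1.25, 0.80 µg/mL; DMSO alone in control wells.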
(In general: Formazan colour is commonly taken as a measure of viable cells.)
`C[C@@H]1CC[C@@]2(OC1)O[C@H]1C[C@H]3[C@@H]4CC[C@H]5C[C@@H](O[C@@H]6O[C@H](CO)[C@H](O[C@@H]7O[C@H](CO)[C@@H](O)[C@H](O)[C@H]7O[C@@H]7O[C@H](CO)[C@@H](O)[C@H](O)[C@H]7O)[C@H](O)[C@H]6O)CC[C@]5(C)[C@H]4CC(=O)[C@]3(C)[C@H]1[C@@H]2C` had an IC50 of 8.61 µg/mL (≈ 9.39 µM).
Consider `C[C@@H]1CC[C@@]2(OC1)O[C@H]1C[C@H]3[C@@H]4C[C@H](O)[C@H]5C[C@@H](O[C@@H]6O[C@H](CO)[C@H](O[C@@H]7O[C@H](CO)[C@@H](O)[C@H](O[C@@H]8OC[C@@H](O)[C@H](O)[C@H]8O)[C@H]7O[C@@H]7O[C@H](CO)[C@@H](O)[C@H](O[C@@H]8OC[C@@H](O)[C@H](O)[C@H]8O)[C@H]7O)[C@H](O)[C@H]6O)CC[C@]5(C)[C@H]4CC[C@]3(C)[C@H]1[C@@H]2C`, for which inhibition was half-maximal at 7.5 µg/mL (≈ 6.34 µM) (IC50).
`C[C@H](CC[C@@]1(O)O[C@H]2C[C@H]3[C@@H]4CC[C@H]5C[C@@H](O[C@@H]6O[C@H](CO)[C@H](O[C@@H]7O[C@H](CO)[C@@H](O)[C@H](O[C@@H]8OC[C@@H](O)[C@H](O)[C@H]8O)[C@H]7O[C@@H]7O[C@H](CO)[C@@H](O)[C@H](O)[C@H]7O)[C@H](O)[C@H]6O)CC[C@]5(C)[C@H]4CC[C@]3(C)[C@H]2[C@@H]1C)CO[C@@H]1O[C@H](CO)[C@@H](O)[C@H](O)[C@H]1O` showed an IC50 of 18.8 µg/mL (≈ 15.5 µM).
`C[C@@H]1CC[C@@]2(OC1)O[C@H]1C[C@H]3[C@@H]4CC[C@H]5C[C@@H](O[C@@H]6O[C@H](CO)[C@H](O[C@@H]7O[C@H](CO)[C@@H](O)[C@H](O[C@@H]8OC[C@@H](O)[C@H](O)[C@H]8O)[C@H]7O[C@@H]7O[C@H](CO)[C@@H](O)[C@H](O[C@@H]8OC[C@@H](O)[C@H](O)[C@H]8O)[C@H]7O)[C@H](O)[C@H]6O)CC[C@]5(C)[C@H]4CC[C@]3(C)[C@H]1[C@@H]2C` came in with a concentration for half-maximal inhibition (IC50) of 7.2 µg/mL (≈ 6.17 µM).
To `C[C@@H]1CC[C@@]2(OC1)O[C@H]1C[C@H]3[C@@H]4CC[C@H]5C[C@@H](O[C@@H]6O[C@H](CO)[C@H](O[C@@H]7O[C@H](CO)[C@@H](O)[C@H](O[C@@H]8OC[C@@H](O)[C@H](O)[C@H]8O)[C@H]7O[C@@H]7O[C@H](CO)[C@@H](O)[C@H](O[C@@H]8OC[C@@H](O)[C@H](O)[C@H]8O)[C@H]7O)[C@H](O)[C@H]6O)CC[C@]5(C)[C@H]4CC(=O)[C@]3(C)[C@H]1[C@@H]2C` belongs 4.02 µg/mL (≈ 3.4 µM).
Regarding `C[C@@H]1CC[C@@]2(OC1)O[C@H]1C[C@H]3[C@@H]4CC[C@H]5C[C@@H](O[C@@H]6O[C@H](CO)[C@H](O[C@@H]7O[C@H](CO)[C@@H](O)[C@H](O[C@@H]8OC[C@@H](O)[C@H](O)[C@H]8O)[C@H]7O[C@@H]7O[C@H](CO)[C@@H](O)[C@H](O)[C@H]7O)[C@H](O)[C@H]6O)CC[C@]5(C)[C@H]4CC(=O)[C@]3(C)[C@H]1[C@@H]2C`, the IC50 came out at 8.17 µg/mL (≈ 7.79 µM).
To `C[C@@H]1CC[C@@]2(OC1)O[C@H]1C[C@H]3[C@@H]4CC[C@H]5C[C@@H](O[C@@H]6O[C@H](CO)[C@H](O[C@@H]7O[C@H](CO)[C@@H](O)[C@H](O[C@@H]8O[C@H](CO)[C@@H](O)[C@H](O)[C@H]8O)[C@H]7O[C@@H]7O[C@H](CO)[C@@H](O)[C@H](O[C@@H]8OC[C@@H](O)[C@H](O)[C@H]8O)[C@H]7O)[C@H](O)[C@H]6O)CC[C@]5(C)[C@H]4CC(=O)[C@]3(C)[C@H]1[C@@H]2C` [AGAMENOSIDE F] belongs 5.1 µg/mL (≈ 4.21 µM); to `C[C@@H]1CC[C@@]2(OC1)O[C@H]1C[C@H]3[C@@H]4CC[C@H]5C[C@@H](O[C@@H]6O[C@H](CO)[C@H](O[C@@H]7O[C@H](CO)[C@@H](O)[C@H](O[C@@H]8O[C@H](CO)[C@@H](O)[C@H](O)[C@H]8O)[C@H]7O[C@@H]7O[C@H](CO)[C@@H](O)[C@H](O[C@@H]8OC[C@@H](O)[C@H](O)[C@H]8O)[C@H]7O)[C@H](O)[C@H]6O)CC[C@]5(C)[C@H]4CC[C@]3(C)[C@H]1[C@@H]2C` [POLIANTHOSIDE B], greater than 20 µg/mL; to `C[C@@H]1CC[C@@]2(OC1)O[C@H]1C[C@H]3[C@@H]4CC[C@H]5C[C@@H](O[C@@H]6O[C@H](CO)[C@H](O[C@@H]7O[C@H](CO)[C@@H](O)[C@H](O[C@@H]8O[C@H](CO)[C@@H](O)[C@H](O)[C@H]8O)[C@H]7O[C@@H]7O[C@H](CO)[C@@H](O)[C@H](O[C@@H]8O[C@H](CO)[C@@H](O)[C@H](O)[C@H]8O)[C@H]7O)[C@H](O)[C@H]6O)CC[C@]5(C)[C@H]4CC[C@]3(C)[C@H]1[C@@H]2C` [POLIANTHOSIDE C], greater than 20 µg/mL.
`C[C@H](CC[C@@]1(O)O[C@H]2C[C@H]3[C@@H]4CC[C@H]5C[C@@H](O[C@@H]6O[C@H](CO)[C@H](O[C@@H]7O[C@H](CO)[C@@H](O)[C@H](O[C@@H]8OC[C@@H](O)[C@H](O)[C@H]8O)[C@H]7O[C@@H]7O[C@H](CO)[C@@H](O)[C@H](O)[C@H]7O)[C@H](O)[C@H]6O)CC[C@]5(C)[C@H]4CC(=O)[C@]3(C)[C@H]2[C@@H]1C)CO[C@@H]1O[C@H](CO)[C@@H](O)[C@H](O)[C@H]1O` [POLIANTHOSIDE D] registered an IC50 of 7.86 µg/mL (≈ 6.39 µM).
For `C[C@H](CC[C@@]1(O)O[C@H]2C[C@H]3[C@@H]4CC[C@H]5C[C@@H](O[C@@H]6O[C@H](CO)[C@H](O[C@@H]7O[C@H](CO)[C@@H](O)[C@H](O[C@@H]8OC[C@@H](O)[C@H](O)[C@H]8O)[C@H]7O[C@@H]7O[C@H](CO)[C@@H](O)[C@H](O[C@@H]8OC[C@@H](O)[C@H](O)[C@H]8O)[C@H]7O)[C@H](O)[C@H]6O)CC[C@]5(C)[C@H]4CC(=O)[C@]3(C)[C@H]2[C@@H]1C)CO[C@@H]1O[C@H](CO)[C@@H](O)[C@H](O)[C@H]1O` [POLIANTHOSIDE E], the concentration for half-maximal inhibition (IC50) worked out at 5.21 µg/mL (≈ 3.83 µM).
In turn, `C[C@H](CC[C@@]1(O)O[C@H]2C[C@H]3[C@@H]4CC[C@H]5C[C@@H](O[C@@H]6O[C@H](CO)[C@H](O[C@@H]7O[C@H](CO)[C@@H](O)[C@H](O[C@@H]8OC[C@@H](O)[C@H](O)[C@H]8O)[C@H]7O[C@@H]7O[C@H](CO)[C@@H](O)[C@H](O[C@@H]8OC[C@@H](O)[C@H](O)[C@H]8O)[C@H]7O)[C@H](O)[C@H]6O)CC[C@]5(C)[C@H]4CC[C@]3(C)[C@H]2[C@@H]1C)CO[C@@H]1O[C@H](CO)[C@@H](O)[C@H](O)[C@H]1O` [POLIANTHOSIDE F] had an IC50 of 20 µg/mL (≈ 14.8 µM).
As to `C[C@H](CC[C@@]1(O)O[C@H]2C[C@H]3[C@@H]4CC[C@H]5C[C@@H](O[C@@H]6O[C@H](CO)[C@H](O[C@@H]7O[C@H](CO)[C@@H](O)[C@H](O[C@@H]8O[C@H](CO)[C@@H](O)[C@H](O)[C@H]8O)[C@H]7O[C@@H]7O[C@H](CO)[C@@H](O)[C@H](O[C@@H]8OC[C@@H](O)[C@H](O)[C@H]8O)[C@H]7O)[C@H](O)[C@H]6O)CC[C@]5(C)[C@H]4CC[C@]3(C)[C@H]2[C@@H]1C)CO[C@@H]1O[C@H](CO)[C@@H](O)[C@H](O)[C@H]1O` [POLIANTHOSIDE G], the IC50 was determined as 5.36 µg/mL (≈ 3.89 µM).
